Reference: ChEMBL document CHEMBL5236549, “Discovery of 2-Sulfinyl-Diazabicyclooctane Derivatives, Potential Oral β-Lactamase Inhibitors for Infections Caused by Serine β-Lactamase-Producing Enterobacterales” (J Med Chem, 2021)
Converted amounts (≈) assume the structure as drawn.

Assays:
[1] = AUC in rat at 5 mg/kg,po by LC/MS/MS analysis; type: ADME, organism-based; set-up: dose 5 mg/kg, route po; details: in vivo
Procedure, shortened: (§1)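 Plasma of the parent acid measured by LC/MS/MS (methanol precipitation, positive ESI, external standard); oral values follow prodrug dosing (rat fed, dog and monkey fasted). AUC from 0 h to last time point by linear trapezoid; F from oral AUC versus iv AUC of the parent. N = 2 (rat, dog), N = 3 (monkey, mouse).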

[2] = Cmax in dog at 10 mg/kg,po by LC/MS/MS analysis; type: ADME, organism-based, Canis lupus familiaris; set-up: dose 10 mg/kg, route po; details: in vivo; procedure, shortened: as §1
[3] = Oral bioavailability in monkey at 10 mg/kg by LC/MS/MS analysis; type: ADME, organism-based, Macaca mulatta; details: rhesus monkey, in vivo; procedure, shortened: as §1
[4] = Tmax in rat at 5 mg/kg,po by LC/MS/MS analysis; type: ADME, organism-based; details: in vivo
[5] = Tmax in dog at 10 mg/kg,po by LC/MS/MS analysis; type: ADME, organism-based, Canis lupus familiaris; details: in vivo
[6] = AUC in monkey at 10 mg/kg,po by LC/MS/MS analysis; type: ADME, organism-based, Macaca mulatta; set-up: dose 10 mg/kg, route po; details: rhesus monkey, in vivo; procedure, shortened: as §1
[7] = Cmax in rat at 5 mg/kg,po by LC/MS/MS analysis; type: ADME, organism-based; set-up: dose 5 mg/kg, route po; details: in vivo; procedure, shortened: as §1
[8] = Tmax in monkey at 10 mg/kg,po by LC/MS/MS analysis; type: ADME, organism-based, Macaca mulatta; details: rhesus monkey, in vivo
[9] = Stability of the compound in phosphate buffer at pH 7.0 assessed as parent compound remaining at 40 degreeC measured after 16 hrs; type: physicochemical; details: read-out: Stability
Procedure, shortened: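 Compound held in pH 7.0 phosphate buffer at 40 °C for 16 h; amount remaining reported as %.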

[10] = Cmax in monkey at 10 mg/kg,po by LC/MS/MS analysis; type: ADME, organism-based, Macaca mulatta; set-up: dose 10 mg/kg, route po; details: rhesus monkey, in vivo; procedure, shortened: as §1
[11] = Oral bioavailability in rat at 5 mg/kg by LC/MS/MS analysis; type: ADME, organism-based; details: in vivo; procedure, shortened: as §1
[12] = Oral bioavailability in dog at 10 mg/kg by LC/MS/MS analysis; type: ADME, organism-based, Canis lupus familiaris; details: in vivo; procedure, shortened: as §1
[13] = AUC in dog at 10 mg/kg,po by LC/MS/MS analysis; type: ADME, organism-based, Canis lupus familiaris; set-up: dose 10 mg/kg, route po; details: in vivo; procedure, shortened: as §1
[14] = Inhibition of bacterial beta-lactamase CMY-2 using nitrocefin as substrate incubated for 20 mins; set-up: species or system Bacteria
Procedure, shortened: (§2)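 Nitrocefin hydrolysis read by absorbance. Enzyme titrated to give about 0.2 absorbance change over the no-enzyme control. Enzyme added to nitrocefin (final 50 μg/mL) plus inhibitor, no preincubation, read after 20 min at 35 °C. IC50 is 50% reduction of hydrolysis. N = 1.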

Escherichia coli [15] = assay: Antibacterial activity against Escherichia coli ATCC SR34100 assessed as inhibition of bacterial growth incubated for 16 to 20 hrs by CLSI based two-fold serial dilution method
Klebsiella pneumoniae [16] = assay: Antibacterial activity against Klebsiella pneumoniae SR200487 assessed as inhibition of bacterial growth incubated for 16 to 24 hrs by CLSI based two-fold serial dilution method; type: functional; details: time 16-24 hrs
Procedure, shortened: (§3)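 CLSI broth microdilution in cation-adjusted Mueller Hinton broth, twofold serial dilutions, about 5 × 10⁴ cfu/well from OD625, 35 °C for 16−20 h. MIC is the lowest concentration with no visible growth.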

Enterobacter cloacae [17] = assay: Antibacterial activity against Enterobacter cloacae SR100108 assessed as reduction in bacterial growth by measuring minimum […] concentration incubated for 16 to 20 hrs by CLSI based two-fold serial dilution method; details: time 16-20 hrs
Klebsiella pneumoniae [18] = assay: Antibacterial activity against Klebsiella pneumoniae SR09635 assessed as reduction in bacterial growth by measuring minimum […] concentration incubated for 16 to 20 hrs by CLSI based two-fold serial dilution method; details: time 16-20 hrs
Klebsiella pneumoniae [19] = assay: Antibacterial activity against Klebsiella pneumoniae SR09603 assessed as inhibition of bacterial growth incubated for 16 to 20 hrs by CLSI based two-fold serial dilution method
Enterobacter cloacae [20] = assay: Antibacterial activity against Enterobacter cloacae SR100108 assessed as inhibition of bacterial growth incubated for 16 to 20 hrs by CLSI based two-fold serial dilution method
Klebsiella pneumoniae [21] = assay: Antibacterial activity against Klebsiella pneumoniae SR100758 assessed as reduction in bacterial growth by measuring minimum […] concentration incubated for 16 to 24 hrs by CLSI based two-fold serial dilution method; type: functional; details: time 16-24 hrs
Procedure, shortened: (§4)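 Inhibitor twofold serially diluted in cation-adjusted Mueller Hinton broth containing ceftibuten 1 μg/mL. About 5 × 10⁴ cfu/well, 35 °C for 16−20 h. […] N = 1.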

Enterobacter cloacae [22] = assay: Antibacterial activity against Enterobacter cloacae SR36276 assessed as inhibition of bacterial growth incubated for 16 to 20 hrs by CLSI based two-fold serial dilution method
Klebsiella pneumoniae [23] = assay: Antibacterial activity against Klebsiella pneumoniae SR09635 assessed as inhibition of bacterial growth incubated for 16 to 20 hrs by CLSI based two-fold serial dilution method
Klebsiella pneumoniae [24] = assay: Antibacterial activity against Klebsiella pneumoniae SR201325 assessed as inhibition of bacterial growth incubated for 16 to 20 hrs by CLSI based two-fold serial dilution method
[25] = Inhibition of bacterial beta-lactamase OXA-48 using nitrocefin as substrate incubated for 20 mins; set-up: species or system Bacteria; procedure, shortened: as §2
Klebsiella pneumoniae [26] = assay: Antibacterial activity against Klebsiella pneumoniae SR200263 assessed as reduction in bacterial growth by measuring minimum […] concentration incubated for 16 to 20 hrs by CLSI based two-fold serial dilution method; details: time 16-20 hrs
Escherichia coli [27] = assay: Antibacterial activity against Escherichia coli ATCC SR34100 assessed as reduction in bacterial growth by measuring minimum […] concentration incubated for 16 to 24 hrs by CLSI based two-fold serial dilution method; type: functional; details: time 16-24 hrs
Procedure, shortened: (§5)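 MPC₁ by broth microdilution: twofold serial dilutions of inhibitor in cation-adjusted Mueller Hinton broth containing ceftibuten at 1 μg/mL. Inoculum about 5 × 10⁴ cfu/well final, set from OD625. Incubation at 35 °C for 16−20 h. […] N = 1.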

Klebsiella pneumoniae [28] = assay: Antibacterial activity against Klebsiella pneumoniae ATCC SR201218 assessed as reduction in bacterial growth by measuring minimum […] concentration incubated for 16 to 24 hrs by CLSI based two-fold serial dilution method; type: functional; details: time 16-24 hrs; procedure, shortened: as §5
Escherichia coli [29] = assay: Antibacterial activity against Escherichia coli ATCC SR09613 assessed as reduction in bacterial growth by measuring minimum […] concentration incubated for 16 to 24 hrs by CLSI based two-fold serial dilution method; type: functional; details: time 16-24 hrs; procedure, shortened: as §5
Klebsiella pneumoniae [30] = assay: Antibacterial activity against Klebsiella pneumoniae ATCC SR201218 assessed as inhibition of bacterial growth incubated for 16 to 20 hrs by CLSI based two-fold serial dilution method
Klebsiella pneumoniae [31] = assay: Antibacterial activity against Klebsiella pneumoniae SR100758 assessed as inhibition of bacterial growth incubated for 16 to 24 hrs by CLSI based two-fold serial dilution method; type: functional; details: time 16-24 hrs; procedure, shortened: as §3
Klebsiella pneumoniae [32] = assay: Antibacterial activity against Klebsiella pneumoniae SR200487 assessed as reduction in bacterial growth by measuring minimum […] concentration incubated for 16 to 20 hrs by CLSI based two-fold serial dilution method; details: time 16-20 hrs
Klebsiella pneumoniae [33] = assay: Antibacterial activity against Klebsiella pneumoniae SR09603 assessed as reduction in bacterial growth by measuring minimum […] concentration incubated for 16 to 20 hrs by CLSI based two-fold serial dilution method; details: time 16-20 hrs
Klebsiella pneumoniae [34] = assay: Antibacterial activity against Klebsiella pneumoniae SR201325 assessed as reduction in bacterial growth by measuring minimum […] concentration incubated for 16 to 24 hrs by CLSI based two-fold serial dilution method; type: functional; details: time 16-24 hrs; procedure, shortened: as §4
Enterobacter cloacae [35] = assay: Antibacterial activity against Enterobacter cloacae SR200030 assessed as reduction in bacterial growth by measuring minimum […] concentration incubated for 16 to 24 hrs by CLSI based two-fold serial dilution method; type: functional; details: time 16-24 hrs; procedure, shortened: as §4
Klebsiella pneumoniae [36] = assay: Antibacterial activity against Klebsiella pneumoniae ATCC BAA1705 assessed as reduction in bacterial growth by measuring minimum potentiating concentration incubated for 16 to 20 hrs by CLSI based two-fold serial dilution method; details: time 16-20 hrs
Klebsiella pneumoniae [37] = assay: Antibacterial activity against Klebsiella pneumoniae SR200263 assessed as inhibition of bacterial growth incubated for 16 to 24 hrs by CLSI based two-fold serial dilution method; type: functional; details: time 16-24 hrs; procedure, shortened: as §3
Enterobacter cloacae [38] = assay: Antibacterial activity against Enterobacter cloacae SR200030 assessed as inhibition of bacterial growth incubated for 16 to 24 hrs by CLSI based two-fold serial dilution method; type: functional; details: time 16-24 hrs; procedure, shortened: as §3
[39] = Inhibition of bacterial beta-lactamase KPC-2 using nitrocefin as substrate incubated for 20 mins; set-up: species or system Bacteria; procedure, shortened: as §2
Klebsiella pneumoniae [40] = assay: Antibacterial activity against Klebsiella pneumoniae ATCC BAA1705 assessed as inhibition of bacterial growth incubated for 16 to 20 hrs by CLSI based two-fold serial dilution method
Escherichia coli [41] = assay: Antibacterial activity against Escherichia coli ATCC SR09613 assessed as inhibition of bacterial growth incubated for 16 to 20 hrs by CLSI based two-fold serial dilution method
Enterobacter cloacae [42] = assay: Antibacterial activity against Enterobacter cloacae SR36276 assessed as reduction in bacterial growth by measuring minimum […] concentration incubated for 16 to 20 hrs by CLSI based two-fold serial dilution method; details: time 16-20 hrs

CCOC(=O)[C@@H](F)ON1C(=O)N2C[C@H]1CC[C@H]2[S@@+](C)[O-]
AUC [1]: 2300 ng·h/mL
Cmax [2]: 10600 ng/mL
bioavailability [3]: 29.9%
Tmax [4]: 0.5 h
Tmax [5]: 1 h
AUC [6]: 8320 ng·h/mL
Cmax [7]: 2150 ng/mL
Tmax [8]: 1 h
remaining at 16 h [9]: 11%
Cmax [10]: 4510 ng/mL
bioavailability [11]: 74.4%
bioavailability [12]: 68.3%
AUC [13]: 26000 ng·h/mL

NC(=O)[C@@H]1CC[C@@H]2CN1C(=O)N2OS(=O)(=O)O [AVIBACTAM]
IC50 [14]: 59 nM
MIC (Escherichia coli [15]): 16 µg/mL (≈ 60.3 µM)
MIC (Klebsiella pneumoniae [16]): > 32 µg/mL
MPC (Enterobacter cloacae [17]): 8 µg/mL
MPC (Klebsiella pneumoniae [18]): 0.5 µg/mL
MIC (Klebsiella pneumoniae [19]): > 32 µg/mL
MIC (Enterobacter cloacae [20]): 32 µg/mL (≈ 121 µM)
MPC (Klebsiella pneumoniae [21]): 2 µg/mL
MIC (Enterobacter cloacae [22]): 32 µg/mL (≈ 121 µM)
MIC (Klebsiella pneumoniae [23]): > 32 µg/mL
MIC (Klebsiella pneumoniae [24]): 32 µg/mL (≈ 121 µM)
IC50 [25]: 5700 nM
MPC (Klebsiella pneumoniae [26]): 0.063 µg/mL
MPC (Escherichia coli [27]): 0.125 µg/mL
MPC (Klebsiella pneumoniae [28]): 1 µg/mL
MPC (Escherichia coli [29]): 0.5 µg/mL
MIC (Klebsiella pneumoniae [30]): > 32 µg/mL
MIC (Klebsiella pneumoniae [31]): > 32 µg/mL
MPC (Klebsiella pneumoniae [32]): 4 µg/mL
MPC (Klebsiella pneumoniae [33]): 8 µg/mL
MPC (Klebsiella pneumoniae [34]): 2 µg/mL
MPC (Enterobacter cloacae [35]): 16 µg/mL
MPC (Klebsiella pneumoniae [36]): 0.125 µg/mL
MIC (Klebsiella pneumoniae [37]): > 32 µg/mL
MIC (Enterobacter cloacae [38]): 32 µg/mL (≈ 121 µM)
IC50 [39]: 72 nM
MIC (Klebsiella pneumoniae [40]): 32 µg/mL (≈ 121 µM)
MIC (Escherichia coli [41]): 16 µg/mL (≈ 60.3 µM)
MPC (Enterobacter cloacae [42]): 4 µg/mL
